The text below walks through data of ChEMBL document CHEMBL3992564, “Design and synthesis of novel, potent and selective hypoxanthine analogs as adenosine A1 receptor antagonists and their biological evaluation” (Bioorg Med Chem, 2017).

The structures appear in SMILES notation. In brackets after ≈: the same amount, converted by molar mass. Activity calls are given as the source filed them. The calls are words filed in the database; no cut-off is given here.

The nature of series [1]: Metabolic stability in human liver microsomes assessed as parent compound remaining measured after 30 mins in presence of NADPH. The class given is ADME, microsome. Particulars: read-out: Stability. For orientation: Microsomes from liver hold many membrane-bound enzymes, among them those of drug oxidation.
Series [2] in a line: Metabolic stability in rat liver microsomes assessed as parent compound remaining measured after 30 mins in presence of NADPH. The class given is ADME, microsome. Particulars: read-out: Stability.
The target of series [3] is T1, Adenosine receptor A1 (Homo sapiens) (UniProt P30542).
T1 sequence (whole entry): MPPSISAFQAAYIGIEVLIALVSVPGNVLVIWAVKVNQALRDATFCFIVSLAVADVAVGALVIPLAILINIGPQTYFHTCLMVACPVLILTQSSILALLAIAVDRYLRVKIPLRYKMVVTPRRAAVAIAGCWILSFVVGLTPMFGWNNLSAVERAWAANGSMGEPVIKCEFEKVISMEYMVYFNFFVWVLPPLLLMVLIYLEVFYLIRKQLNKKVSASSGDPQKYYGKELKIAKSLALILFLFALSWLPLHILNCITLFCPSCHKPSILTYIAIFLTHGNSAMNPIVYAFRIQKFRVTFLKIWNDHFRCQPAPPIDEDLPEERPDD
As to the kind of experiment: Displacement of [3H]DPCPX from human adenosine A1 receptor expressed in HEK293 cell membranes at 1 uM after 90 mins relative to control. The procedure, abridged: (§1)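 Membranes from HEK-293 cells stably transfected with human receptor, pre-treated with adenosine deaminase. Radioligands: 1 nM [3H]DPCPX (A1), 1 nM [3H]ZM241385 (A2A), 1.6 nM [3H]MRS-1754 (A2B), 2 nM [3H]HEMADO (A3). Buffers: Tris pH 7.4 (A1, A2A, A3) or pH 6.5 (A2B), with ADA. Incubated 90 min at room temperature, then filtered. Nonspecific binding defined with 100 µM NECA. Ki from 8 concentrations run in triplicate.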
(In general: Displacement assays read how much labelled ligand stays bound in the presence of the test substance.)

The target of series [4] is T2, Adenosine receptor A3 (Homo sapiens) (UniProt P0DMS8).
T2 sequence (whole entry): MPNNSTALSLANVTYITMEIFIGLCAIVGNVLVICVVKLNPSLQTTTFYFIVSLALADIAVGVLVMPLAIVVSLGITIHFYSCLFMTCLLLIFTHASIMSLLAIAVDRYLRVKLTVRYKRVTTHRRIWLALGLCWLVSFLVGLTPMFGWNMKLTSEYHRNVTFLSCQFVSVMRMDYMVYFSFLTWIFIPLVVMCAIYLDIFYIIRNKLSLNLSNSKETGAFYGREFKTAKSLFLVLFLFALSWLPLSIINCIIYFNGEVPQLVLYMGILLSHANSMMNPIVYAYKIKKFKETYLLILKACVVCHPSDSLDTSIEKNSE
Briefly: Displacement of [3H]HEMADO from human adenosine A3 receptor expressed in HEK293 cell membranes at 1 uM after 90 mins relative to control. In short, it runs like this:
as §1

For series [5], the target named is T3, Adenosine receptor A2b (Homo sapiens) (UniProt P29275).
T3 sequence (whole entry): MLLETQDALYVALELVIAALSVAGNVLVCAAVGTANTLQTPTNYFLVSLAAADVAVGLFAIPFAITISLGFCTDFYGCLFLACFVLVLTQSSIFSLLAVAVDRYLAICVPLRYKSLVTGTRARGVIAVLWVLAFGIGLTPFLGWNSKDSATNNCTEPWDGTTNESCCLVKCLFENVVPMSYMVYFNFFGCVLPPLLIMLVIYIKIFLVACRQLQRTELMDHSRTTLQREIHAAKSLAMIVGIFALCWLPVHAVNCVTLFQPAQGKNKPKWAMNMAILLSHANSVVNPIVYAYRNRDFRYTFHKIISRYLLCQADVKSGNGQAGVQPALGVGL
As to the kind of experiment: Displacement of [3H]MRS-1754 from human adenosine A2B receptor expressed in HEK293 cell membranes at 1 uM after 90 mins relative to control. In short, it runs like this: as §1

For series [6], the target named is Adenosine receptor A2a (Homo sapiens, UniProt P29274). Briefly: Displacement of [3H]ZM241385 from human adenosine A2A receptor expressed in HEK293 cell membranes at 1 uM after 90 mins relative to control. In short, it runs like this:
as §1

Series [7] has as its target T1, Adenosine receptor A1 (Homo sapiens). Briefly: Antagonist activity at human adenosine A1 receptor expressed in HEK293 cells assessed as reduction in CPA-mediated inhibition of forskolin-stimulated cAMP level at 30 uM preincubated for 15 mins followed by CPA treatment for 15 mins and subsequent addition of forskolin measured after 30 mins by HTRF assay relative to control. The format is functional, cell-based. In short, it runs like this: (§2)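 Overnight HEK-A1 or HEK-A2B cultures were treated with 1 U/mL ADA for 90 min at 37°C. Compound was added for 15 min, then agonist for 15 min (1 nM CPA for A1; 70 nM NECA for A2B) at room temperature in incomplete DMEM with ADA. Rolipram (20 µM) was included for A1 only. cAMP was read by HTRF.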
On the technique in general: Changes in cAMP serve as a functional read-out for many G protein-coupled receptors.

Series [8] can be described thus: Drug metabolism assessed as hydroxylation at C-8 cyclopentyl by metabolic soft spot analysis. The format is physicochemical.
Series [9] relates to Liver. As to the kind of experiment: Metabolic stability in human liver microsomes assessed as metabolic rate measured after 30 mins in presence of NADPH. The format is ADME, microsome. Particulars: 0.5 h.
The target in series [10] is T4, Adenosine receptor A1 (Homo sapiens, UniProt P30542).
T4 sequence (P30542 whole entry): T1 sequence (whole entry)
Briefly: Displacement of [3H]DPCPX from human adenosine A1 receptor expressed in HEK293 cell membranes after 90 mins.

Series [11] can be described thus: Drug metabolism assessed as N-oxidation by metabolic soft spot analysis. The class given is physicochemical.
Series [12] can be described thus: Thermodynamic solubility of the compound in pH 2 solution. The class given is physicochemical. The following applies: read-out: Therm_solubility.
Series [13] can be described thus: Protein binding in rat plasma at 5 uM. The format is ADME, cell-free. Particulars: read-out: PPB (converted).
The target of series [14] is CYP2C9 (Homo sapiens, UniProt P11712). Briefly: Inhibition of CYP2C9 (unknown origin) at 5 uM relative to control. The class given is ADME.
CYP2C9, sequence (P11712 whole entry): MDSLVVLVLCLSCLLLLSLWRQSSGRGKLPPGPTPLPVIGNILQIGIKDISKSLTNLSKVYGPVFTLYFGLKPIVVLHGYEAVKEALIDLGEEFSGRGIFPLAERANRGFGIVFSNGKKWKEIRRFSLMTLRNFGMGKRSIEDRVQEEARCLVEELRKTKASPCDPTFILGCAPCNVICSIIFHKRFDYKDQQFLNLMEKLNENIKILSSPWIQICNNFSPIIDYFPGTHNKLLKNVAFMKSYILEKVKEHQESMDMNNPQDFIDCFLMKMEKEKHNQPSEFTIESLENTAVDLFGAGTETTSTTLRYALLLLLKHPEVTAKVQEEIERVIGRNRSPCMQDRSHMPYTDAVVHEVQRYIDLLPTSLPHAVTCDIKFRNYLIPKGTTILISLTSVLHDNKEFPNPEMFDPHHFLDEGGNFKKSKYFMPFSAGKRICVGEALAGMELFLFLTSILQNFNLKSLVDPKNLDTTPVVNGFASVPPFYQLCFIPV
In series [15] the target is CYP2C19 (Homo sapiens, UniProt P33261). As to the kind of experiment: Inhibition of CYP2C19 (unknown origin) at 5 uM relative to control. The class given is ADME.
CYP2C19, sequence (P33261 whole entry): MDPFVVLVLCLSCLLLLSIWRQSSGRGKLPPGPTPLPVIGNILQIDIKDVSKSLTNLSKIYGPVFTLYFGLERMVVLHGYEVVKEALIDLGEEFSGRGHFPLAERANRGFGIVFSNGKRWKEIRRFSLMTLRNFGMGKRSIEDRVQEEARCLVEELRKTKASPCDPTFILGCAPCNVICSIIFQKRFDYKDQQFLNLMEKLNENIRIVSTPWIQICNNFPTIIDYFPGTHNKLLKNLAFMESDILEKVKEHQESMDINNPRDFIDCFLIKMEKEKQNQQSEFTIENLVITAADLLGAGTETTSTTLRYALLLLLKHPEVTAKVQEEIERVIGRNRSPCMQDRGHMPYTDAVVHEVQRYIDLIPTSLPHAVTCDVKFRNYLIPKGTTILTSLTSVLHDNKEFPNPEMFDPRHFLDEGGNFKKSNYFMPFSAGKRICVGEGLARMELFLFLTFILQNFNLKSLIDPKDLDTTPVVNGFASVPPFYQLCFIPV
The target of series [16] is T4, Adenosine receptor A1. As to the kind of experiment: Antagonist activity at human adenosine A1 receptor expressed in HEK293 cells assessed as reduction in CPA-mediated inhibition of forskolin-stimulated cAMP level preincubated for 15 mins followed by CPA treatment for 15 mins and subsequent addition of forskolin measured after 30 mins by HTRF assay. The class given is functional, cell-based.

In series [17] the test system is Liver. As to the kind of experiment: Metabolic stability in rat liver microsomes assessed as metabolic rate measured after 30 mins in presence of NADPH. Particulars: 0.5 h. The format is ADME, microsome.
Series [18] is described as follows: Clearance in Wistar rat at 3 mg/kg, iv by LC-Ms/MS analysis. The format is ADME, organism-based. Particulars: in vivo. In short, it runs like this:
(§3)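 Male Wistar rats (230 ± 15 g), fasted overnight with water available. IV dose of 3 mg/kg given by tail vein as a solution (0.6 mg/mL, 5 mL/kg). PO dose of 5 mg/kg given by gavage as a suspension. Blood was collected into K2EDTA at 0.008 (IV only) to 24 h and plasma was spun off. Samples were precipitated with acetonitrile and run on LC/MS/MS. Parameters came from non-compartmental analysis of individual animals, mean of n = 4.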

Series [19] addresses T3, Adenosine receptor A2b (Homo sapiens). Briefly: Antagonist activity at human adenosine A2B receptor expressed in HEK293 cells assessed as reduction in NECA-induced increase in cAMP level at 1 uM preincubated for 15 mins followed by NECA addition measured after 15 mins by HTRF assay relative to control. The format is functional, cell-based. The procedure, abridged: as §2

Series [20] is described as follows: Elimination half life in Wistar rat at 3 mg/kg, iv by LC-Ms/MS analysis. The format is ADME, organism-based. Particulars: in vivo, read-out: beta t1/2 (converted). In short, it runs like this: as §3
A short description of series [21]: Thermodynamic solubility of the compound in pH 4 solution. The class given is physicochemical. The following applies: read-out: Therm_solubility.
Series [22] deals with CYP3A4 (Homo sapiens, UniProt P08684). Briefly: Inhibition of CYP3A4 (unknown origin) at 5 uM relative to control. The class given is ADME.
CYP3A4, sequence (P08684 whole entry): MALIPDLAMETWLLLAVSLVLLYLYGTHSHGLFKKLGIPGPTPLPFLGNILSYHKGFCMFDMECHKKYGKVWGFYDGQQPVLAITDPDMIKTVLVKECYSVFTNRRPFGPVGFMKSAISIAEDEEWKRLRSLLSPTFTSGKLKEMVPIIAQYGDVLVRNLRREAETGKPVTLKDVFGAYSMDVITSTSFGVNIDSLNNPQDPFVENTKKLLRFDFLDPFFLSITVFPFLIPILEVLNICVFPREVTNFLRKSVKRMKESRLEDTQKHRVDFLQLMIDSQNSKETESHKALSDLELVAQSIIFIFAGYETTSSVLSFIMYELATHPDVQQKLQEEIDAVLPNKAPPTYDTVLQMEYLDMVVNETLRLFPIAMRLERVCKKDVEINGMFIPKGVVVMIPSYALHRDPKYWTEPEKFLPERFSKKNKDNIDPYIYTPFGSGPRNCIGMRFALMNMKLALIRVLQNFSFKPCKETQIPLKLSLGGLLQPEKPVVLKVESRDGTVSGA
The target in series [23] is CYP2D6 (Homo sapiens, UniProt P10635). Briefly: Inhibition of CYP2D6 (unknown origin) at 5 uM relative to control. The class given is ADME.
CYP2D6, sequence (P10635 whole entry): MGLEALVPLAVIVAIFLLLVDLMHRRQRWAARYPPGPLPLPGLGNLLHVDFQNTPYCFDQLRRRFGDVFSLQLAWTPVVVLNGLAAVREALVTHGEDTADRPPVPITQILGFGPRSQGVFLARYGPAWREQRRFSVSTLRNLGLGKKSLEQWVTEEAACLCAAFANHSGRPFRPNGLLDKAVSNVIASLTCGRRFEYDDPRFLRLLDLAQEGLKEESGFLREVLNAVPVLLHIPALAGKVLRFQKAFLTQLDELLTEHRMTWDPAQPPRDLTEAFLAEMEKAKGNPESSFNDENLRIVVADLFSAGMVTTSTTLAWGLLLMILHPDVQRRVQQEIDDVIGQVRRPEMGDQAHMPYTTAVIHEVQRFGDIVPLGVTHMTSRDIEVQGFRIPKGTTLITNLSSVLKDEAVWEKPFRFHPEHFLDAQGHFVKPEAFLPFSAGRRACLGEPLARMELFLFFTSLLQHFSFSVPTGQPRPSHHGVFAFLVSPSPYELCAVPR
Series [24] in a line: Thermodynamic solubility of the compound in pH 7.4 solution. The format is physicochemical. Particulars: read-out: Therm_solubility.
For series [25], the target named is T5, CYP1A2 (Homo sapiens, UniProt P05177).
T5 sequence (P05177 whole entry): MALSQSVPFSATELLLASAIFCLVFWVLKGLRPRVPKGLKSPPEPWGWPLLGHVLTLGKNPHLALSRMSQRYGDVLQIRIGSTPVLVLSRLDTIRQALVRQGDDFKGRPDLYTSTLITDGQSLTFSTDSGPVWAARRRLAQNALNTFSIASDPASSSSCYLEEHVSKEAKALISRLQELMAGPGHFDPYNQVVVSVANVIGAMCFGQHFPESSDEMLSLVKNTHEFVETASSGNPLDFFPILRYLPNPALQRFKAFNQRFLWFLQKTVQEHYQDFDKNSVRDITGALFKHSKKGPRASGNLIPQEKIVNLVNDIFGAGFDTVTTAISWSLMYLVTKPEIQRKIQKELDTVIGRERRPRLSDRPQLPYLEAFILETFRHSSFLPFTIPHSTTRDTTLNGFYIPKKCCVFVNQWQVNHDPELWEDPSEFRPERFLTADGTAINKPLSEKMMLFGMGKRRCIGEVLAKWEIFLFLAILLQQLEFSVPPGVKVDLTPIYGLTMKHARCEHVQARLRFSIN
As to the kind of experiment: Inhibition of CYP1A2 (unknown origin) at 5 uM relative to control. The class given is ADME.

Series [26] in a line: AUC (0 to t) in Wistar rat at 3 mg/kg, iv by LC-Ms/MS analysis. Particulars: in vivo. The format is ADME, organism-based. In short, it runs like this: as §3
Series [27] in a line: Volume of distribution at steady state in Wistar rat at 3 mg/kg, iv by LC-Ms/MS analysis. The following applies: in vivo, read-out: Vdss. The class given is ADME, organism-based. The procedure, abridged: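 Male Wistar rats (230 ± 15 g), fasted overnight with water available. IV dosing at 3 mg/kg by tail vein as solution (0.6 mg/mL, 5 mL/kg). PO dosing at 5 mg/kg by oral gavage. Serial blood sampling into K2EDTA from 0.008 (IV only) to 24 h. Plasma precipitated with acetonitrile containing internal standard and analysed by LC/MS/MS. Non-compartmental parameters calculated per animal; values are means of n = 4.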

Adenosine receptor A2a, sequence (P29274 whole entry): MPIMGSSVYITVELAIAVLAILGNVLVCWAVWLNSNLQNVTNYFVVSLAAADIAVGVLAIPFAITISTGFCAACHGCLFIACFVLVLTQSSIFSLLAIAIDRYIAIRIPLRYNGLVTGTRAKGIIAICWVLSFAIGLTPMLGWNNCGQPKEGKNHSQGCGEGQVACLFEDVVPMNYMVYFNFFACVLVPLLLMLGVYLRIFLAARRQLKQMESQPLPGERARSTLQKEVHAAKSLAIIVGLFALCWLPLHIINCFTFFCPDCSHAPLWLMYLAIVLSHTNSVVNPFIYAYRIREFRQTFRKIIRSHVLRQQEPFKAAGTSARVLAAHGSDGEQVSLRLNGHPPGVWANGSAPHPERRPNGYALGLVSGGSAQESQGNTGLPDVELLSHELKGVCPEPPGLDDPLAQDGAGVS

For the molecule `COc1ccc(CCN(C)CCCC(C#N)(c2ccc(OC)c(OC)c2)C(C)C)cc1OC` (stereo unspecified), the remaining at 0.5 h worked out at 78% in series [1] and 68% in series [2].
What is called inhibition is the change of the read-out against control, counted positive when it falls. For `CCCn1c(NCCO)nc2nc(C3CCCC3)[nH]c2c1=O`, the inhibition in series [3] came to 36%; in [4], 0%; in series [5], 31%; in series [6] it was 5%.
On to `CCCn1c(-c2cccc(C(=O)O)c2)nc2nc(C3CCCC3)[nH]c2c1=O`, for which the inhibition in [7] was less than 50%. For the same molecule, the inhibition result in series [3] was “inactive”.
Broadly, the Ki is a measure of affinity in units of concentration, obtained from inhibition or displacement. Broadly, the clearance is the volume of plasma or blood freed of the substance per unit of time. A low value points to inefficient removal. What is called AUC(0-t) is the area under the concentration-time curve up to a stated or last time point. Low readings indicate less exposure, high ones more exposure. For the molecule `CCCn1c(OC2CCC(O)C2)nc2nc(C3CCCC3)[nH]c2c1=O` (stereo unspecified), the Drug metabolism entry in [8] is recorded as “Metabolite_Detected”; in [9] it was 0.12 nmol/min/mg; in series [11], “Metabolite_Detected”; in series [17], 0.1 nmol/min/mg. Besides, the Ki is 57 nM in series [10] and 9.6 nM in series [16]. The solubility thermodynamic in series [12] is 2590 µM (≈ 897 µg/mL); in series [21], 276 µM (≈ 95.6 µg/mL); in series [24] it was 182 µM (≈ 63.1 µg/mL). The fraction unbound at 5 µM in series [13] is 0.2. Besides, the inhibition at 5 µM in [14] turned out to be 4%; in series [15] it was 3%; in series [22], 0%; in series [23], 0%; in series [25], 5%. The inhibition in [4] is 37%; in [5], 35 to 41%; in [6] it was 0%; in series [19], 6%. The results for the remaining at 0.5 h in series [1] and in [2] were 60% and 68%, respectively. This molecule yielded a clearance in [18] of 48 mL/min/kg. In series [20], the half-life is 18 min. In series [26], this molecule displayed an AUC(0-t) of 3 µM·h. For the same molecule, in series [27], the Vd came to 0.8 L/kg.
As for `CCCn1c(-c2ccc(C(F)(F)F)cc2)nc2nc(C3CCCC3)[nH]c2c1=O`, the inhibition in [3] was 70%; in [4] it was 5%; in series [5], 12%; in series [6], 0%.
With `C[C@]12CC[C@H]3[C@@H](CCC4=CC(=O)CC[C@@]43C)[C@@H]1CC[C@@H]2O` [TESTOSTERONE], the Drug metabolism in series [9] was 0.05 nmol/min/mg; in [17], greater than 1.52 nmol/min/mg. Further, the results for the remaining at 0.5 h in series [1] and in series [2] were 84% and 2%, respectively.
